Converted amounts (≈) assume the structure as drawn. The source made the active and inactive calls. The calls are words filed in the database; no cut-off is given here.
Key:
[1] = test system: Candida albicans; assay: Antifungal activity against Candida albicans NRRL Y-477 after 48 hrs by two fold serial dilution method; type: functional
Method in brief: (§1)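 Two-fold serial broth dilution in a suitable broth, run only on compounds giving inhibition zones of at least 16 mm. Final concentrations were […]. Each 5 mL received 0.1 mL inoculum and was incubated 48 h at 28 °C. MIC was the lowest concentration without growth.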

[2] = test system: Candida albicans; assay: Antifungal activity against Candida albicans NRRL Y-477 using 100 uL of test compound after 48 hrs by agar well diffusion method; type: functional
Method in brief: (§2)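 Agar well diffusion. Sabouraud dextrose agar was spread with yeast or fungal suspension at 1×10⁶ CFU/mL, and 10 mm wells were cut. Wells were loaded with compound solution made at 200 mg per 1 mL DMSO. Plates were incubated 48 h at 28 °C and inhibition zones were measured. DMSO served as the negative control.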

[3] = test system: Escherichia coli; assay: Antibacterial activity against Escherichia coli ATCC 25922 after 24 hrs by two fold serial dilution method; type: functional
[4] = test system: Staphylococcus aureus; assay: Antibacterial activity against Staphylococcus aureus ATCC 29213 using 100 uL of test compound after 24 hrs by agar well diffusion method; type: functional
Method in brief: (§3)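 Agar well diffusion. Nutrient agar was spread with bacterial suspension at 1×10⁸ CFU/mL, and 10 mm wells were cut. Wells were loaded with compound solution made at 200 mg per 1 mL DMSO. Plates were incubated 24 h at 37 °C and inhibition zones were measured. DMSO served as the negative control.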

[5] = test system: Bacillus subtilis; assay: Antibacterial activity against Bacillus subtilis ATCC 6633 using 100 uL of test compound after 24 hrs by agar well diffusion method; type: functional; method in brief: as §3
[6] = test system: Klebsiella pneumoniae; assay: Antibacterial activity against Klebsiella pneumoniae ATCC 13883 after 24 hrs by two fold serial dilution method; type: functional; conditions: ATCC 13883, 24 h
[7] = test system: Priestia megaterium; assay: Antibacterial activity against Bacillus megaterium ATCC 9885 after 24 hrs by two fold serial dilution method; type: functional
[8] = test system: Aspergillus niger; assay: Antifungal activity against Aspergillus niger using 100 uL of test compound after 48 hrs by agar well diffusion method; type: functional; method in brief: as §2
[9] = test system: Pseudomonas aeruginosa; assay: Antibacterial activity against Pseudomonas aeruginosa ATCC 27953 using 100 uL of test compound after 24 hrs by agar well diffusion method; type: functional; method in brief: as §3
[10] = test system: Saccharomyces cerevisiae; assay: Antifungal activity against Saccharomyces cerevisiae using 100 uL of test compound after 48 hrs by agar well diffusion method; type: functional; method in brief: as §2
[11] = test system: Aspergillus niger; assay: Antifungal activity against Aspergillus niger after 48 hrs by two fold serial dilution method; type: functional; method in brief: as §1
[12] = Antioxidant activity assessed as DPPH free radical scavenging activity by spectrophotometric assay; type: physicochemical
Method in brief: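 Sample solutions at several concentrations were added to 0.004% DPPH in methanol and incubated 60 min in the dark. Absorbance was read at 517 nm against a blank. Inhibition % = (A_blank − A_sample)/A_blank × 100, where the control contained all reagents except the test compound.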

[13] = test system: Pseudomonas aeruginosa; assay: Antibacterial activity against Pseudomonas aeruginosa ATCC 27953 after 24 hrs by two fold serial dilution method; type: functional
[14] = test system: Priestia megaterium; assay: Antibacterial activity against Bacillus megaterium ATCC 9885 using 100 uL of test compound after 24 hrs by agar well diffusion method; type: functional; method in brief: as §3
[15] = test system: Saccharomyces cerevisiae; assay: Antifungal activity against Saccharomyces cerevisiae after 48 hrs by two fold serial dilution method; type: functional; method in brief: as §1
[16] = test system: Micrococcus luteus; assay: Antibacterial activity against Sarcina lutea after 24 hrs by two fold serial dilution method; type: functional
[17] = test system: Klebsiella pneumoniae; assay: Antibacterial activity against Klebsiella pneumoniae ATCC 13883 using 100 uL of test compound after 24 hrs by agar well diffusion method; type: functional; method in brief: as §3
[18] = test system: Staphylococcus aureus; assay: Antibacterial activity against Staphylococcus aureus ATCC 29213 after 24 hrs by two fold serial dilution method; type: functional
[19] = test system: Bacillus subtilis; assay: Antibacterial activity against Bacillus subtilis ATCC 6633 after 24 hrs by two fold serial dilution method; type: functional
[20] = test system: Escherichia coli; assay: Antibacterial activity against Escherichia coli ATCC 25922 using 100 uL of test compound after 24 hrs by agar well diffusion method; type: functional; method in brief: as §3
[21] = test system: Micrococcus luteus; assay: Antibacterial activity against Sarcina lutea using 100 uL of test compound after 24 hrs by agar well diffusion method; type: functional; method in brief: as §3

| Compound | MIC [1] | diameter of the inhibition zone (DIZ) [2] | MIC ([3]; ATCC 25922, 24 h) [µg/mL] | diameter of the inhibition zone (DIZ) [4] | diameter of the inhibition zone (DIZ) [5] | MIC [6] [µg/mL] | MIC ([7]; ATCC 9885, 24 h) [µg/mL] | diameter of the inhibition zone (DIZ) [8] [mm] | diameter of the inhibition zone (DIZ) [9] [mm] | diameter of the inhibition zone (DIZ) [10] [mm] | MIC [11] [µg/mL] | IC50 [12] | MIC [13] | diameter of the inhibition zone (DIZ) [14] | MIC [15] | MIC [16] | diameter of the inhibition zone (DIZ) [17] [mm] | MIC ([18]; ATCC 29213, 24 h) [µg/mL] | diameter of the inhibition zone (DIZ) [20] [mm] | diameter of the inhibition zone (DIZ) [21] | other results |
| --- | --- | --- | --- | --- | --- | --- | --- | --- | --- | --- | --- | --- | --- | --- | --- | --- | --- | --- | --- | --- | --- |
| CC(Cc1cn(CC(=O)c2ccc(F)cc2)nn1)(OCc1cn(CC(=O)c2ccc(F)cc2)nn1)c1ccc(S(=O)(=O)c2ccccc2)cc1 (configuration not stated) | inactive | inactive | 100 (≈ 144 µM) | 27 mm | 15 mm | 100 (≈ 144 µM) | 200 (≈ 287 µM) | 34 | 27 | 15 | 25 (≈ 35.9 µM) | 150 µg/mL (≈ 215 µM) | 100 µg/mL (≈ 144 µM) | 17 mm | inactive | 50 µg/mL (≈ 71.8 µM) | 26 | 100 (≈ 144 µM) | 25 | 26 mm | MIC [19]: inactive |
| CC(O)(Cc1cn(CC(=O)c2ccc(Br)cc2)nn1)c1ccc(S(=O)(=O)c2ccccc2)cc1 (configuration not stated) | inactive | 15 mm | 200 (≈ 370 µM) | 17 mm | 17 mm | 200 (≈ 370 µM) |  | 20 | 19 | 14 | 200 (≈ 370 µM) | 800 µg/mL (≈ 1480 µM) | 200 µg/mL (≈ 370 µM) | inactive | inactive | inactive | 19 | 200 (≈ 370 µM) | 17 | inactive | MIC [7]: inactive; MIC ([19]; ATCC 6633, 24 h): 200 µg/mL (≈ 370 µM) |
| O=C(Cn1cc(CC(O)c2ccc(S(=O)(=O)c3ccccc3)cc2)nn1)c1ccc(S(=O)(=O)c2ccccc2)cc1 (configuration not stated) | inactive | 15 mm |  | 17 mm | 20 mm | 200 (≈ 340 µM) |  | 28 | 17 | 16 | 50 (≈ 85.1 µM) | 74 µg/mL (≈ 126 µM) | 200 µg/mL (≈ 340 µM) | 15 mm | 200 µg/mL (≈ 340 µM) | 100 µg/mL (≈ 170 µM) | 19 | 200 (≈ 340 µM) | 17 | 22 mm | MIC [3]: inactive; MIC [7]: inactive; MIC ([19]; ATCC 6633, 24 h): 200 µg/mL (≈ 340 µM) |
| CC(O)(Cc1cn(Cc2ccccc2)nn1)c1ccc(S(=O)(=O)c2ccccc2)cc1 (configuration not stated) |  | 19 mm | 200 (≈ 461 µM) | 22 mm | 16 mm | 100 (≈ 231 µM) | 200 (≈ 461 µM) | 32 | 23 | 16 | 25 (≈ 57.7 µM) | 600 µg/mL (≈ 1380 µM) | 200 µg/mL (≈ 461 µM) | 17 mm | 200 µg/mL (≈ 461 µM) | 200 µg/mL (≈ 461 µM) | 24 | 200 (≈ 461 µM) | 22 | 23 mm | MIC ([1]; NRRL Y-477, 48 h): 200 µg/mL (≈ 461 µM); MIC ([19]; ATCC 6633, 24 h): 200 µg/mL (≈ 461 µM) |
| CC(Cc1cn(CC(=O)c2ccc(S(=O)(=O)c3ccccc3)cc2)nn1)(OCc1cn(CC(=O)c2ccc(S(=O)(=O)c3ccccc3)cc2)nn1)c1ccc(S(=O)(=O)c2ccccc2)cc1 (configuration not stated) | inactive | 15 mm | 200 (≈ 213 µM) | 14 mm | 14 mm | 200 (≈ 213 µM) | 200 (≈ 213 µM) | 34 | 19 | 14 | 25 (≈ 26.6 µM) | 600 µg/mL (≈ 638 µM) | 200 µg/mL (≈ 213 µM) | 22 mm | inactive | 100 µg/mL (≈ 106 µM) | 19 |  | 17 | 25 mm | MIC [18]: inactive; MIC [19]: inactive |
| CC(Cc1cn(CC(=O)c2ccc(Br)cc2)nn1)(OCc1cn(CC(=O)c2ccc(Br)cc2)nn1)c1ccc(S(=O)(=O)c2ccccc2)cc1 (configuration not stated) | inactive | 15 mm | 100 (≈ 122 µM) | 24 mm | 14 mm | 100 (≈ 122 µM) | 100 (≈ 122 µM) | 32 | 26 | 14 | 25 (≈ 30.5 µM) | Not Active | 100 µg/mL (≈ 122 µM) | 23 mm | inactive | 100 µg/mL (≈ 122 µM) | 26 | 100 (≈ 122 µM) | 24 | 24 mm | MIC [19]: inactive |
| CC(O)(Cc1cn(CC(=O)c2ccc(S(=O)(=O)c3ccccc3)cc2)nn1)c1ccc(S(=O)(=O)c2ccccc2)cc1 (configuration not stated) | inactive | 15 mm | 200 (≈ 332 µM) | inactive | inactive | 200 (≈ 332 µM) | 200 (≈ 332 µM) | 32 | 15 | 17 | 50 (≈ 83.1 µM) | 20 µg/mL (≈ 33.2 µM) | inactive | 17 mm | 200 µg/mL (≈ 332 µM) | inactive | 18 |  | 19 | 14 mm | MIC [18]: inactive; MIC [19]: inactive |
